Assay results of several laboratories.
Each line is one published result; the experiments were not run side by side.
Target: Peripheral plasma membrane protein CASK (CASK, Homo sapiens, UniProt O14936)
Residues used in one study (O14936 1-926): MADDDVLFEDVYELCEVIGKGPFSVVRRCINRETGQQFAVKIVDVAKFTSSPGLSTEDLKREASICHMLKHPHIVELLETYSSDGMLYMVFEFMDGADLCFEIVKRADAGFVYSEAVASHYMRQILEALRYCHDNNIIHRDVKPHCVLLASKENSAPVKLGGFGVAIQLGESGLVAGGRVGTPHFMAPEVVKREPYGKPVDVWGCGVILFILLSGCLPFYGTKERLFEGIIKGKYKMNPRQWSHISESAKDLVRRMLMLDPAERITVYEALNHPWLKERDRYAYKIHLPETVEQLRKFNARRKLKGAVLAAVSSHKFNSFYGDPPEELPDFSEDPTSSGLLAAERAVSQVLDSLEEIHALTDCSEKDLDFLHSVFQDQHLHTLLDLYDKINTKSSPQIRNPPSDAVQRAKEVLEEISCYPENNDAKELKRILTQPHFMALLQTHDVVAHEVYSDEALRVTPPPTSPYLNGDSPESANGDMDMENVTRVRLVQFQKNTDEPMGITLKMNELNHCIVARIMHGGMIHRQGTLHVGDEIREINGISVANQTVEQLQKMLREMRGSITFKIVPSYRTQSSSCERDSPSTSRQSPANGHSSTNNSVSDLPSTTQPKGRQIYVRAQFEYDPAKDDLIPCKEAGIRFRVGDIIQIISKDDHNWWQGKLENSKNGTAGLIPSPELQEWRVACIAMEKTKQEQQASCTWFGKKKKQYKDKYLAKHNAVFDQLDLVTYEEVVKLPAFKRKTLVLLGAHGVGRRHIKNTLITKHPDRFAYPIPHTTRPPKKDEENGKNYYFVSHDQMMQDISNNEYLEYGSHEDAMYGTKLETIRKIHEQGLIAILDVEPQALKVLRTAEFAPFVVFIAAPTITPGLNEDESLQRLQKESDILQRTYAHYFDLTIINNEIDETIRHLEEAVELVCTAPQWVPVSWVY

Cc1c(NC(=O)c2cc(C(N)=O)nc3cc(F)ccc23)c(C(F)(F)F)nn1Cc1ccc(C#N)cc1  remaining binding (cell-free assay, competition with immobilised ligand; 1 µM): 71%
O=C(c1ccc(Nc2ncc(Cl)c(-c3cc4ccccc4s3)n2)cc1)N1CCC(N2CCCC2)CC1  remaining binding (binding, competition with immobilised ligand; 1 µM): 74%
O=C(NCC1CCOCC1)c1n[nH]cc1NC(=O)c1c(F)cccc1F  remaining binding (binding, competition with immobilised ligand; 1 µM): 61%
CC1CCCN1c1nccc(-c2cnn3ncccc23)n1 (stereo not drawn)  remaining binding (binding, competition with immobilised ligand; 1 µM): 100%
O=C(NCCCN1CCOCC1)c1ccc(Nc2nccc(-c3cc4ccccc4s3)n2)cc1  remaining binding (binding, competition with immobilised ligand; 1 µM): 100%
CN(CCCC(F)(F)F)c1nccc(-c2cnn3ncccc23)n1  remaining binding (binding; 1 µM): 100%
O=C(O)[C@@H]1[C@@H](Cn2nnc3ccccc3c2=O)CC[C@H]1C(=O)c1ccc(OCCC2CCOCC2)cc1  remaining binding (cell-free assay, competition with immobilised ligand; 1 µM): 100%
C[C@@H]1CCN(c2nccc(-c3cnn4ncccc34)n2)C1  remaining binding (binding; 1 µM): 84%
FC(F)(F)Oc1cccc(-c2cnc3ccc(-c4ccncc4)nn23)c1  remaining binding (cell-free assay, competition with immobilised ligand; 5 µM): 50%
CN(C)c1nccc(-c2cnn3ncccc23)n1  remaining binding (binding, competition with immobilised ligand; 1 µM): 90%
FC(F)(F)c1ccc2c(c1)nc(-c1cccnc1)n2C1CC1  remaining binding (cell-free assay, competition with immobilised ligand; 1 µM): 100%
C=CC(=O)N1CCC(C(=O)NCC(=O)N2CCN(c3nc(-c4cnc(N)nc4C(F)F)nc(N4CCOCC4)n3)CC2)CC1  remaining binding (binding, competition with immobilised ligand; 1 µM): 69%
O=C(Nc1cccnn1)N1CCC(=Cc2cccc(Oc3ccc(C(F)(F)F)cn3)c2)CC1  remaining binding (cell-free assay, competition with immobilised ligand; 1 µM): 92%
N[C@H]1CCN(c2nccc(-c3cnn4ncccc34)n2)C1  remaining binding (binding, competition with immobilised ligand; 1 µM): 100%
Cc1nc(C2CCN(C(=O)c3ccc(OC(F)(F)F)cc3N)CC2)c2ncc(N3CCN(C)CC3)cc2n1  remaining binding (cell-free assay, competition with immobilised ligand; 1 µM): 87%
O=C(NCCCN1CCOCC1)c1ccc(Nc2ncc(Cl)c(-c3ccc(Cl)s3)n2)cc1  remaining binding (binding, competition with immobilised ligand; 1 µM): 98%
CCN1CCN(Cc2ccc(C(=O)Nc3ccc(C)c(Oc4ccc5c(c4)CC(=O)N5)c3)cc2C(F)(F)F)CC1  remaining binding (binding, competition with immobilised ligand; 1 µM): 100%
c1cncc(-c2cccc(Nc3nccc(NC4CCCCC4)n3)c2)c1  remaining binding (binding, competition with immobilised ligand; 10 µM): 76%
COc1ccnn2ncc(-c3ccnc(N(C)C)n3)c12  remaining binding (binding; 1 µM): 96%
CCCCN(CCCC)C(=O)CN1C[C@@H](c2cc(OC)c3c(c2)OCO3)[C@H](C(=O)O)[C@H]1CC(C)(C)CCC  remaining binding (cell-free assay, competition with immobilised ligand; 1 µM): 90.5%
CNC(=O)[C@@H]1CC[C@@H](n2c(-c3ccc4cnccc4c3)nc3ccc(C(=O)NCc4cccc(C(N)=O)c4)cc32)C1  remaining binding (binding, competition with immobilised ligand; 1 µM): 82%
